Our source for the EC50, MIC and IC50 values is ChEMBL document CHEMBL1145814, “Antiretroviral activity of semisynthetic derivatives of glycopeptide antibiotics” (J Med Chem, 2003).

Molecules are shown by their SMILES. Values after ≈ are worked out from the molar mass of the structure shown. A value given as a limit tells only on which side of the number the result lay.

Assay [1] relates to Human immunodeficiency virus 1. In words: Effective concentration of compound required to protect human T-lymphocytic cells against the cytopathogenicity of HIV-1. The assay is classed as functional, organism-based. Conditions: Human immunodeficiency virus 1.
Assay [2] deals with Human immunodeficiency virus 2. In words: Concentration required to protect human T-lymphocytic cells against the cytopathogenicity of HIV-2. It is filed as functional, organism-based. Conditions: Human immunodeficiency virus 2.
The species named for assay [3] is Mus musculus. Nature of the assay: Minimal inhibitory concentration required to cause a microscopic detectable alteration of C3H/3T3 embryo murine fibroblast cell morphology. The assay is classed as functional. A digest of the protocol: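 Uninfected C3H/3T3 murine embryo fibroblast cultures were exposed to test compound and checked microscopically for changes in cell morphology. The MIC is the concentration causing a microscopically detectable alteration of morphology.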

A further assay has as its system CCRF-CEM. Nature of the assay: Inhibitory concentration against proliferation of human T-lymphocytic (CEM) cells. It is filed as functional, cell-based. Conditions: Homo sapiens, CCRF-CEM. A digest of the protocol:
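(5–7.5) × 10^4 cells per well were incubated with test compound at 37 °C in a humidified CO2 atmosphere. L1210 murine leukemia cells grew for 48 h, and CEM and Molt4/clone 8 human lymphocytes grew for 72 h. Cells were then counted with a Coulter counter. IC50 is the concentration inhibiting proliferation by 50%.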

The species named for assay [4] is Mus musculus. Nature of the assay: Effective concentration of compound required to protect C3H/3T3 embryo murine fibroblasts against the MSV induced transformation. The assay is classed as functional, organism-based. Conditions: Mus musculus, C3H/3T3. A digest of the protocol:
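Monolayer murine embryo fibroblast C3H/3T3 cultures were infected with Moloney murine sarcoma virus at 75 focus-forming units and cultured with test compound. Transformation was examined microscopically on day 6 postinfection. EC50 is the concentration protecting cells against MSV-induced transformation by 50%.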

In the case of `CC(C)CC(C(=O)NC1C(=O)NC(CC(N)=O)C(=O)NC2C(=O)NC3C(=O)NC(C(=O)N[C@@H](C(=O)O)c4cc(O)c(CN5CCN(Cc6ccc(-c7ccccc7)cc6)CC5)c(O)c4-c4cc3ccc4O)C(O)c3ccc(cc3)Oc3cc2cc(c3O)Oc2ccc(cc2Cl)C1O)N(C)C(=O)OC(C)(C)C` (some centres not stated), the half-maximal effective concentration (EC50) in assay [1] stood at 4.5 µM; in assay [2], 4.5 µM; in the assay filed under Mus musculus [4] it was 8.4 µM. Also, in the assay filed under Mus musculus [3], the MIC was above 100 µM. This compound also returned an IC50 with CCRF-CEM above 100 µM.
Turning to `NC(=O)C[C@@H]1NC(=O)C(N)C(O)c2ccc(c(Cl)c2)Oc2cc3cc(c2O)Oc2ccc(cc2)C(O)C2NC(=O)C(NC(=O)C3NC1=O)c1ccc(O)c(c1)-c1c(O)cc(O)cc1[C@H](C(=O)O)NC2=O` (some centres not stated), the results for the EC50 (in assay [1]; in assay [2]; in the assay filed under Mus musculus [4]) were 115 µM, above 250 µM and above 100 µM, respectively. Further, the MIC in the assay listed under Mus musculus [3] was above 100 µM. In the assay on CCRF-CEM, this compound came in with a 50% inhibitory concentration (IC50) above 250 µM.
Turning to `CCCCc1ccc(CNC2C(Oc3c4cc5cc3Oc3ccc(cc3Cl)C(O)C3NC(=O)C(NC(=O)C5NC(=O)C5NC(=O)C(Cc6ccc(cc6)O4)NC(=O)C(NC)c4ccc(O)c(c4)Oc4cc(O)c(Cl)c5c4)c4ccc(O)c(c4)-c4c(cc(O)c(CN5CCN(Cc6ccc(-c7ccccc7)cc6)CC5)c4O)[C@H](C(=O)O)NC3=O)OC(C(=O)O)C(O)C2O)cc1` (some centres not stated), the EC50 was 3.5 µM in assay [1], 22 µM in assay [2] and 6.9 µM in the assay listed under Mus musculus [4]. Further, in the assay listed under Mus musculus [3], the MIC is above 20 µM. The same compound gave an IC50 with CCRF-CEM of 81 µM.
As for `CNC(=O)[C@@H]1NC(=O)C2NC(=O)C(NC(=O)C3NC(=O)C4NC(=O)C(Cc5ccc(c(Cl)c5)Oc5cc3cc(c5O)Oc3ccc(cc3Cl)C2O)NC(=O)C(NC(=O)OC23CC5CC(CC(C5)C2)C3)c2ccc(O)c(c2)Oc2cc(O)cc4c2)c2ccc(O)c(c2)-c2c(O)cc(O)cc21` (some centres not stated), the EC50 turned out to be 17 µM in assay [1], 7.8 µM in assay [2] and 8.7 µM in the assay listed under Mus musculus [4]. In the assay filed under Mus musculus [3], this compound registered an MIC of 100 µM (≈ 139 µg/mL). Moreover, the concentration for half-maximal inhibition (IC50) in the assay with CCRF-CEM came out at 88 µM.
The matching figures for `NC(=O)CC1NC(=O)C(N)C(O)c2ccc(c(Cl)c2)Oc2cc3cc(c2O)Oc2ccc(cc2)C(O)C2NC(=O)C(NC(=O)C3NC1=O)c1ccc(O)c(c1)-c1c(cc(O)c(CNC3C4CC5CC(C4)CC3C5)c1O)[C@H](C(=O)O)NC2=O` (some centres not stated): 22 µM, 40 µM, 47 µM, above 100 µM and above 250 µM.
The matching figures for `CC(C)(C)OC(=O)NC1C(=O)NC2Cc3ccc(c(Cl)c3)Oc3cc4cc(c3O)Oc3ccc(cc3Cl)C(O)C3NC(=O)C(NC(=O)C4NC(=O)C(NC2=O)c2cc(O)cc(c2)Oc2cc1ccc2O)c1ccc(O)c(c1)-c1c(O)cc(O)cc1[C@H](C(=O)O)NC3=O` (some centres not stated): 13 µM, 20 µM, 12 µM, above 100 µM and above 250 µM.
On the same counts, the results for `CCCCc1ccc(CNCc2c(O)cc3c(c2O)-c2cc(ccc2O)C2NC(=O)C4NC(=O)C5NC(=O)C(Cc6ccc(c(Cl)c6)Oc6cc4cc(c6O)Oc4ccc(cc4Cl)C(O)C(NC2=O)C(=O)N[C@H]3C(=O)O)NC(=O)C(NC(=O)OC(C)(C)C)c2ccc(O)c(c2)Oc2cc(O)cc5c2)cc1` (some centres not stated) are 20 µM, 8.3 µM, 7.6 µM, above 100 µM and 60 µM.
Turning to `CCCCCCCCCCCCCCCCCCNCc1c(O)cc2c(c1O)-c1cc(ccc1O)C1NC(=O)C3NC(=O)C4NC(=O)C(Cc5ccc(c(Cl)c5)Oc5cc3cc(c5O)Oc3ccc(cc3Cl)C(O)C(NC1=O)C(=O)N[C@H]2C(=O)NC)NC(=O)C(N)c1ccc(O)c(c1)Oc1cc(O)cc4c1` (some centres not stated), the EC50 in assay [1] amounted to 2.5 µM; in assay [2] it was 6 µM; in the assay listed under Mus musculus [4], 4.7 µM. Moreover, the MIC in the assay listed under Mus musculus [3] was found to be 100 µM (≈ 149 µg/mL). The compound also registered an IC50 with CCRF-CEM of 60 µM.
On the same counts, the results for `O=C1NC2C(=O)NC3C(=O)NC4C(=O)NC(C(=O)N[C@@H](C(=O)O)c5cc(O)cc(O)c5-c5cc4ccc5O)C(O)c4ccc(c(Cl)c4)Oc4cc3cc(c4O)Oc3ccc(cc3Cl)CC1NC(=O)C(/N=C(\S)Nc1ccccc1)c1ccc(O)c(c1)Oc1cc(O)cc2c1` (some centres not stated) are 6 µM, 8 µM, 7.5 µM, 100 µM (≈ 133 µg/mL) and 220 µM.
With `CN[C@H](CC(C)C)C(=O)N[C@H]1C(=O)N[C@@H](CC(N)=O)C(=O)N[C@H]2C(=O)N[C@H]3C(=O)N[C@H](C(=O)N[C@H](C(=O)NCc4ccc(-c5ccc(Cl)cc5)cc4)c4cc(O)cc(O)c4-c4cc3ccc4O)[C@H](O)c3ccc(c(Cl)c3)Oc3cc2cc(c3O[C@@H]2O[C@H](CO)[C@@H](O)[C@H](O)[C@H]2O[C@H]2C[C@](C)(N)C(O)[C@H](C)O2)Oc2ccc(cc2Cl)[C@H]1O` (some centres not stated) [listing 1 of 2 here], in the assay filed under Mus musculus [3], the MIC was found to be 20 µM (≈ 33 µg/mL).
As to `NC1C(=O)NC2Cc3ccc(c(Cl)c3)Oc3cc4cc(c3O)Oc3ccc(cc3Cl)C(O)C3NC(=O)C(NC(=O)C4NC(=O)C(NC2=O)c2cc(O)cc(c2)Oc2cc1ccc2O)c1ccc(O)c(c1)-c1c(cc(O)c(CNC2C4CC5CC(C4)CC2C5)c1O)[C@H](C(=O)O)NC3=O` (some centres not stated), the 50% effective concentration (EC50) in assay [1] was 25 µM; in assay [2], 37 µM; in the assay listed under Mus musculus [4], 5.6 µM. This compound registered an MIC in the assay filed under Mus musculus [3] of 100 µM (≈ 136 µg/mL). Also, in the assay on CCRF-CEM, the concentration for half-maximal inhibition (IC50) was above 250 µM.
On the same counts, the results for `COC(=O)[C@@H]1NC(=O)C2NC(=O)C(NC(=O)C3NC(=O)C4NC(=O)C(NC(=O)C(N)c5ccc(O)c(c5)Oc5cc4cc(O)c5C)C(O)c4ccc(cc4)Oc4cc3cc(c4O)Oc3ccc(cc3)C2O)c2ccc(O)c(c2)-c2c(O)cc(O)cc21` (some centres not stated) are 25 µM, above 50 µM, 19 µM, above 100 µM and above 100 µM.
The compound `CN[C@H](CC(C)C)C(=O)N[C@H]1C(=O)N[C@@H](CC(N)=O)C(=O)N[C@H]2C(=O)N[C@H]3C(=O)N[C@H](C(=O)N[C@H](C(=O)NCc4ccc(-c5ccc(Cl)cc5)cc4)c4cc(O)cc(O)c4-c4cc3ccc4O)[C@H](O)c3ccc(c(Cl)c3)Oc3cc2cc(c3O[C@@H]2O[C@H](CO)[C@@H](O)[C@H](O)[C@H]2O[C@H]2C[C@](C)(N)C(O)[C@H](C)O2)Oc2ccc(cc2Cl)[C@H]1O` (some centres not stated) [listing 2 of 2 here] displayed an EC50 in the assay listed under Mus musculus [4] above 2 µM.
As for `CNC(=O)[C@@H]1NC(=O)C2NC(=O)C(NC(=O)C3NC(=O)C4NC(=O)C(Cc5ccc(c(Cl)c5)Oc5cc3cc(c5O)Oc3ccc(cc3Cl)C2O)NC(=O)C(NC(=O)OC(C)(C)C)c2ccc(O)c(c2)Oc2cc(O)cc4c2)c2ccc(O)c(c2)-c2c(O)cc(O)cc21` (some centres not stated), the 50% effective concentration (EC50) in assay [1] was determined as 13 µM; in assay [2], 17 µM; in the assay listed under Mus musculus [4], 11 µM. For the same compound, the MIC in the assay listed under Mus musculus [3] is above 100 µM. In the assay with CCRF-CEM, the half-inhibitory concentration (IC50) turned out to be 229 µM.
On to `O=C(NC1C(=O)NC2Cc3ccc(c(Cl)c3)Oc3cc4cc(c3O)Oc3ccc(cc3Cl)C(O)C3NC(=O)C(NC(=O)C4NC(=O)C(NC2=O)c2cc(O)cc(c2)Oc2cc1ccc2O)c1ccc(O)c(c1)-c1c(O)cc(O)cc1[C@H](C(=O)O)NC3=O)OCC1c2ccccc2-c2ccccc21` (some centres not stated), for which the 50% effective concentration (EC50) came out at 17 µM in assay [1], 15 µM in assay [2] and 10 µM in the assay listed under Mus musculus [4]. In addition, in the assay filed under Mus musculus [3], the MIC came to 100 µM (≈ 142 µg/mL). Further, the midpoint of inhibition with CCRF-CEM, the IC50, lay at 114 µM.
The matching figures for `O=C(NC1C(=O)NC2Cc3ccc(c(Cl)c3)Oc3cc4cc(c3O)Oc3ccc(cc3Cl)C(O)C3NC(=O)C(NC(=O)C4NC(=O)C(NC2=O)c2cc(O)cc(c2)Oc2cc1ccc2O)c1ccc(O)c(c1)-c1c(O)cc(O)cc1[C@H](C(=O)O)NC3=O)OCc1ccccc1` (some centres not stated): 12 µM, 8 µM, 11 µM, above 100 µM and above 250 µM.
On the same counts, the results for `COC(=O)[C@H]1NC(=O)C2NC(=O)C(NC(=O)[C@@H]3NC(=O)[C@H]4NC(=O)[C@H](NC(=O)[C@H](N)c5ccc(O)c(c5)Oc5cc4cc(O)c5C)[C@H](O)c4ccc(cc4)Oc4cc3cc(c4O)Oc3ccc(cc3)[C@H]2O[C@@H]2C[C@@H](N)[C@@H](O)[C@@H](C)O2)c2ccc(O)c(c2)-c2c(O)cc(O)cc21` are above 50 µM, above 250 µM, 52 µM, above 100 µM and above 100 µM.
As to `CN[C@H](CC(C)C)C(=O)N[C@H]1C(=O)N[C@@H](CC(N)=O)C(=O)N[C@H]2C(=O)N[C@H]3C(=O)N[C@H](C(=O)N[C@H](C(=O)O)c4cc(O)cc(O)c4-c4cc3ccc4O)[C@H](O)c3ccc(c(Cl)c3)Oc3cc2cc(c3O[C@@H]2O[C@H](CO)[C@@H](O)[C@H](O)[C@H]2O[C@H]2C[C@](C)(NCc3ccc(-c4ccc(Cl)cc4)cc3)C(O)[C@H](C)O2)Oc2ccc(cc2Cl)[C@H]1O` (some centres not stated) [listing 1 of 2 here], in the assay listed under Mus musculus [4], the 50% effective concentration (EC50) worked out at 7.7 µM.
Take `CCCCCCCCCCNC(=O)[C@@H]1NC(=O)C2NC(=O)C(NC(=O)C3NC(=O)C4NC(=O)C(Cc5ccc(c(Cl)c5)Oc5cc3cc(c5O)Oc3ccc(cc3Cl)C2O)NC(=O)C(N)c2ccc(O)c(c2)Oc2cc(O)cc4c2)c2ccc(O)c(c2)-c2c(O)cc(O)cc21` (some centres not stated): the values for the concentration giving a half-maximal response (EC50) in assay [1] and in assay [2] were 2.6 µM and 5.8 µM, respectively. This compound also came in with an IC50 with CCRF-CEM of 21 µM.
In the case of `CN[C@H](CC(C)C)C(=O)N[C@H]1C(=O)N[C@@H](CC(N)=O)C(=O)N[C@H]2C(=O)N[C@H]3C(=O)N[C@H](C(=O)N[C@H](C(=O)O)c4cc(O)cc(O)c4-c4cc3ccc4O)[C@H](O)c3ccc(c(Cl)c3)Oc3cc2cc(c3O[C@@H]2O[C@H](CO)[C@@H](O)[C@H](O)[C@H]2O[C@H]2C[C@](C)(NCc3ccc(-c4ccc(Cl)cc4)cc3)C(O)[C@H](C)O2)Oc2ccc(cc2Cl)[C@H]1O` (some centres not stated) [listing 2 of 2 here], the MIC in the assay listed under Mus musculus [3] was above 25 µM.
